Screening results deposited in PubChem BioAssay by several laboratories.
This is a sample that favours compounds with a hit; in the whole collection about 2.3% have one here.
CAL PDZ FP-1: inhibitors of human CAL PDZ peptide binding | Q9HD26 | purified CAL PDZ, TMR-peptide fluorescence polarization, 1 h | inhibition, % at 24.9 µM | 300,000 tested, 0.92% active;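 active = mean inhibition of at least 30% with at least half of replicates also reaching 30%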;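 also: 0% = DMSO neutral control and 100% = excess unlabeled competitor peptide PRC23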
SR-BI HDL uptake: blocks mouse SR-BI lipid uptake from DiI-HDL; Q61009; ldlA[mSR-BI] CHO cells, DiI-HDL uptake fluorescence, 3 h; inhibition, % at 12.5 µM; 320,000 tested, 0.96% active; AID 488896;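 active = mean replicate inhibition of at least 70% and a set share of replicates each scoring 70 or more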;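 also: 0% = median of neutral control wells and 100% = median of positive control wells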
Target sequence (Q61009 whole entry, looked up): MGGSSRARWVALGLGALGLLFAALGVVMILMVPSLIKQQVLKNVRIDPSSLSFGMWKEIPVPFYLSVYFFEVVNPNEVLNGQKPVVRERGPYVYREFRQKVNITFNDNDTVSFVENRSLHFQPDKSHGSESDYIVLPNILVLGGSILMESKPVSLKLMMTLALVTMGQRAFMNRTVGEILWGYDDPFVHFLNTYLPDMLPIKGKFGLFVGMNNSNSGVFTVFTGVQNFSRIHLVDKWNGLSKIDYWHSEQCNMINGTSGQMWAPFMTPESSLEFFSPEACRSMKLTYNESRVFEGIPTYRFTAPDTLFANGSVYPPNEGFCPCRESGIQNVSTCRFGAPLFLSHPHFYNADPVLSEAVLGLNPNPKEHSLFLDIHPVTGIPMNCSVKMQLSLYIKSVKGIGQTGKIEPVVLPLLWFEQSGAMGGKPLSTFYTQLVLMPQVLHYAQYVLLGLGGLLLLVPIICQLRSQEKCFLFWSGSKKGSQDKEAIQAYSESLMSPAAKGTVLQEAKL
SR-BI uptake up: SR-BI HDL lipid transfer activation; CHO ldlA[mSR-BI] cells, DiI-HDL uptake fluorescence, 3 h; 100 = double the neutral-control signal; activation, % at 12.5 µM; 320,000 tested, 0.096% active; AID 504775;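 active = mean replicate activation of at least 60% and every replicate at or above 60%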;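 also: 0% = median plate neutral-control signal and 100% = twice that signal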
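material = CHO ldlA[mSR-BI] cells | medium = Ham's F12 with 0.5% BSA, HEPES 25 mM, pH 7.4 | reagent = fluorescent DiI-HDL, 10 µg/mL final | compound dosing = single-point compound dose | incubation = 3 h, 37 °C | measured by = bottom-read fluorescence, 550/595 nm | measure = HDL uptake via cellular fluorescence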
ATG4B inhibitor: inhibitors of human ATG4B cysteine protease; Q9Y4P1; ATG4B cleavage of LC3-PLA2, NBD-HPC fluorescence, 1 h; inhibition, % at 8.33 µM; 340,000 tested, 0.51% active; AID 504462; in the data active = inhibition above about 40%
CAL PDZ FP-2: blocks peptide binding to human CAL PDZ domain; Q9HD26; purified CAL PDZ, TMR-peptide fluorescence polarization, 1 h; inhibition, % at 20 µM; 330,000 tested, 0.02% active; AID 504414;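 active = highest replicate inhibition of at least 40%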;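 also: plate controls were DMSO neutral control wells for no effect and unlabeled competitor peptide control wells for full effect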
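Material: tagged CAL PDZ domain; buffer or medium: 25 mM sodium phosphate pH 7.4, 150 mM NaCl, TCEP, IgG, Thesit; compound dosing: single point, 20 µM; schedule: 1 h incubation at room temperature before polarization reading; measured by: FP readout, S and P plane fluorescence; read-out basis: percent inhibition from loss of millipolarization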
ATG4B confirm: confirmation of human ATG4B inhibitors. shares compounds with ATG4B inhibitor. ATG4B protease fluorescent substrate cleavage assay. 320 tested, 92% active. inhibition, % at 8.33 µM; in the data active = inhibition above about 39%
PLA2 ctr: counter-screen for ATG4B inhibitors: human phospholipase A2 | AID 588402 | 1,600 tested, 66% active | inhibition, % at 8.33 µM | purified PLA2, NBD-C6-HPC fluorescence, 45 min | shares compounds with ATG4B inhibitor; in the data active = inhibition above about 50%
Target sequence (P04054 whole entry, looked up): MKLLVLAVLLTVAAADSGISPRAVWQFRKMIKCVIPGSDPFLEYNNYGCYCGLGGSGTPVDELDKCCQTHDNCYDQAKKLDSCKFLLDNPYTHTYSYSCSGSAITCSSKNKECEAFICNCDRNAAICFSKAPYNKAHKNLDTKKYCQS
Starred values were filed as active, the others as inactive; x = no result given.

SMILES | CAL PDZ FP-1 | SR-BI HDL uptake | SR-BI uptake up | ATG4B inhibitor | CAL PDZ FP-2 | PLA2 ctr | others
Cc1ccc(NS(=O)(=O)c2cc([N+](=O)[O-])ccc2NNC(=S)Nc2cccc(Cl)c2)c(C)c1 | -3 | 95* | -95 | 88* | 1 | 101*
O=C(c1ccc(-n2c(SCc3cccc(F)c3)nc3ccccc3c2=O)cc1)N1CCOCC1 | x | -13 | 13 | 48* | 0 | 44 | ATG4B confirm=59*
Cc1cc(C(=O)NNC(=O)Cc2ccc(Cl)cc2)c(C)o1 | 0 | -8 | 8 | 0 | 0 | x
CCN(C[C@H]1N[C@@](Cc2ccccc2)(C(=O)OC)[C@H]2C(=O)N(C)C(=O)[C@@H]12)C(C)=O | -1 | -8 | 8 | -4 | 1 | x
Cc1cc2cc3c(cc2nc1SCC(=O)N1CCN(C(=O)c2ccco2)CC1)OCO3 | -2 | 23 | -23 | -11 | -3 | x
Cc1ccccc1CSc1ccc(-c2ccc3c(c2)OCO3)nn1 | -2 | -10 | 10 | 45* | -2 | 27
Cc1cccc(C)c1NC(=O)COC(=O)c1c2c(nc3ccccc13)/C(=C\c1ccc3c(c1)OCO3)CCC2 | 1 | 47 | -47 | 44* | 0 | 16
O=C(Nc1nc(-c2cccs2)c(-c2cccs2)s1)C1CCCC1 | -2 | 17 | -17 | 50* | -1 | 60*
C=CCN1C(c2ccc(Br)cc2)=CS/C1=C(\C#N)c1nnc(N2CCOCC2)n1-c1ccccc1 | -1 | 3 | -3 | 52* | -4 | 69*
Cc1ccc(C(=O)NCc2n[nH]c(=S)n2-c2ccccc2)cc1[N+](=O)[O-] | 0 | -7 | 7 | 5 | 0 | x
Fc1ccc(Cn2nnc(-c3ccc(Cl)cc3)n2)cc1 | -1 | -1 | 1 | 8 | 1 | x
Cc1cc(S(=O)(=O)N2CCOCC2)c(C)s1 | 1 | 7 | -7 | 2 | -3 | x
COc1ccc2cc(C=NS(=O)(=O)c3ccc(C)cc3)n(C)c2c1 | -1 | -4 | 4 | 83* | 0 | 75*
Cc1onc(-c2ccccc2)c1C(=O)NC(=S)NNC(=O)c1ccc(O)cc1 | 0 | -21 | 21 | 11 | 0 | x
CSc1nnc(-c2ccc(S(=O)(=O)N3CCCC3)cc2)n1C | 0 | -29 | 29 | 3 | -3 | x
Cc1c(Cl)cccc1NC(=S)N1CCCN(Cc2ccc(F)cc2)C1 | -1 | x | x | 52* | -2 | 55*
Oc1nc(Nc2ccc(Cl)cc2Cl)sc1/C=C1\C=Nc2ccccc21 | -2 | -15 | 15 | 78* | -1 | 23 | ATG4B confirm=22
Cc1c(Cl)c([N+](=O)[O-])nn1CCCC(=O)Nc1ccc(Cl)cc1Cl | x | -11 | 11 | 67* | -3 | 54*
O=C(CNC(=O)c1nn(Cc2ccccc2)c(=O)c2ccccc12)Nc1ccc(F)c(F)c1F | -6 | 1 | -1 | 3 | 1 | x
Cc1cccc(C(=O)N[C@H](C(=O)Nc2ccc3c(c2)OCO3)C(C)C)c1 | 2 | -9 | 9 | -5 | 0 | x
O=C(CCSCc1cccc(Cl)c1)NCCC1=CCCCC1 | -6 | -18 | 18 | 46* | 0 | 25
O=C(CN1CCN(c2ccccc2)CC1)Nc1ccccc1Cl | 0 | -9 | 9 | -12 | -2 | x
O=C(N/N=C/c1ccccn1)c1ccncc1 | x | 14 | -14 | 2 | 0 | x
Cc1ccc(N=Cc2cc(Cc3ccccc3Cl)cc([N+](=O)[O-])c2O)c(O)c1 | 4 | -4 | 4 | 92* | -10 | 79*
Cc1cc(OCCN2CCOCC2)ccc1Cl | -3 | -13 | 13 | -4 | x | x
SMILES | CAL PDZ FP-1 | SR-BI HDL uptake | SR-BI uptake up | ATG4B inhibitor | CAL PDZ FP-2 | PLA2 ctr | others
COC(=O)c1cc(OC)c(OC)cc1N1C(=O)CC(C)(C)CC1=O | -2 | 1 | -1 | -4 | 2 | x
Cc1cccc(NC(=S)NC2CCSc3ccccc32)c1 (configuration not stated) | -1 | 16 | -16 | 42* | -2 | 54*
Cc1ccc(-n2c(Cc3cccn3C)nnc2SCC(=O)N2CCc3ccccc32)cc1 | -7 | 48 | -48 | 52* | -3 | 48
COC1=C(Br)C(=O)c2ncccc2C1=O | -4 | -1 | 1 | 69* | 0 | -13 | ATG4B confirm=32
CCOC(=O)C1=C(COC(=O)/C=C/c2ccc(SC)cc2)NC(=O)NC1C (configuration not stated) | 2 | 54 | -54 | 0 | -2 | x
Cc1nc(NS(=O)(=O)c2ccc(Br)cc2)c2c3c(sc2n1)CCC3 | -1 | -20 | 20 | 68* | 0 | 72*
Cc1c(Cl)cccc1NC(=S)N1CCCN(Cc2ccccc2F)C1 | -1 | x | x | 64* | -3 | 56*
CCCn1nnc(NC(=S)NC(=O)c2ccccc2OC)n1 | -5 | -18 | 18 | -6 | -1 | x
Cc1ccc(S(=O)(=O)Nc2ccccc2C(=O)Nc2nc(-c3ccc(F)cc3)cs2)cc1 | -3 | 62 | -62 | 47* | -1 | 60*
CCOc1cc(C(=O)Nc2ccccc2F)cc(Br)c1OCC | -2 | 52 | -52 | 1 | -3 | x
Fc1ccccc1C1CC(c2ccco2)=Nc2ccccc2S1 (configuration not stated) | -4 | x | x | 53* | -1 | 73*
Cc1ccc(S(=O)(=O)Nc2nc(-c3ccccc3)cs2)cc1 | 1 | -7 | 7 | 2 | -1 | x
CCc1noc(C)c1C(=O)Nc1cc(S(=O)(=O)N2CCOCC2)ccc1OCC(F)(F)F | x | 7 | -7 | 1 | 0 | x
O=C(NCCc1ccccc1Cl)c1cc(COc2ccc(F)cc2F)on1 | -2 | -16 | 16 | 46* | -2 | 55*
O=C(O)/C=C/C(=O)Nc1ccc(C2(c3ccc(NC(=O)/C=C/C(=O)O)cc3)c3ccccc3-c3ccccc32)cc1 | -7 | -4 | 4 | 55* | 0 | 65*
Oc1ccc(C2C(c3ccccc3)=NN=C(c3ccc(Cl)cc3)N2O)c(O)c1 (configuration not stated) | 13 | 47 | -47 | 60* | -1 | 76*
O=C(O)c1cc(-c2ccccc2)n[nH]1 | -7 | 4 | -4 | 1 | -2 | x
COc1ccccc1NS(=O)(=O)c1cccc(C(=O)N(C)Cc2cccs2)c1 | -3 | -5 | 5 | -4 | -2 | x
